Measurements reported in article PMC12757722 (Molecular Cancer Therapeutics, 2025).

What was measured:
[1] = target: T1, K-Ras (WT) (Homo sapiens, UniProt P01116); assay: MST binding of labeled nucleotide
[2] = target: T2, K-Ras (Q61H) (Homo sapiens, UniProt P01116, Q61H); assay: MST binding of labeled nucleotide; settings: read-out: MST GTP Kd
[3] = target: T3, K-Ras (G12D) (Homo sapiens, UniProt P01116, G12D); assay: SPA with [32P]GTP; format: binding
Summary of the method: (§1)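 Saturation binding used [32P]GTP (3,000 Ci/mmol) at 2.5 nmol/L–10 µmol/L, with nonspecific signal defined by 800 mmol/L imidazole. Counts were converted to pmol, and Kd and Bmax fitted from bound versus free GTP. Three independent experiments, technical triplicates.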

[4] = target: T1, K-Ras (WT); assay: SPA with [32P]GTP; format: binding
Summary of the method: as §1

[5] = target: T4, Rac-1 (Homo sapiens, UniProt P63000); assay: SPA with [32P]GTP; format: binding
Summary of the method: as §1

[6] = target: T5, K-Ras (G12C) (Homo sapiens, UniProt P01116, G12C); assay: MST binding of labeled nucleotide
[7] = target: T6, Rho-A (Homo sapiens, UniProt P61586); assay: MST binding of labeled nucleotide; settings: read-out: MST GTP Kd
[8] = target: T5, K-Ras (G12C); assay: SPA with [32P]GTP; format: binding
Summary of the method: as §1

[9] = target: T3, K-Ras (G12D); assay: MST binding of labeled nucleotide; settings: read-out: MST GTP Kd
[10] = target: T2, K-Ras (Q61H); assay: SPA with [32P]GTP; format: binding
Summary of the method: as §1

[11] = target: T1, K-Ras (WT); assay: Filtration binding assay with α-[32P]GTP
Summary of the method: (§2)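 Nucleotide-free His10-tagged K-Ras (residues 2–185) was expressed in E. coli and purified by Ni affinity and SEC. Varying protein amounts were incubated with α-[32P]GTP (2,594 Ci/mmol; 2.88 nmol/L final) for 5 min at 23°C in 100 µL. Samples were filtered through 0.45-µm MCE membranes, washed with ice-cold GTP-free assay buffer, and dried filters counted for dpm. Kd came from saturation binding and kon from a time course.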

[12] = target: T3, K-Ras (G12D); assay: Filtration binding assay with α-[32P]GTP
Summary of the method: as §2

[13] = target: T4, Rac-1; assay: MST binding of labeled nucleotide; settings: read-out: MST GTP Kd
[14] = tested on: H-Ras; settings: Feuerstein and colleagues; cited from earlier work
[15] = target: T6, Rho-A; assay: SPA with [32P]GTP; format: binding
Summary of the method: as §1

[16] = tested on: K-Ras; settings: Goebel and colleagues; cited from earlier work

T6 sequence (P61586 2-181): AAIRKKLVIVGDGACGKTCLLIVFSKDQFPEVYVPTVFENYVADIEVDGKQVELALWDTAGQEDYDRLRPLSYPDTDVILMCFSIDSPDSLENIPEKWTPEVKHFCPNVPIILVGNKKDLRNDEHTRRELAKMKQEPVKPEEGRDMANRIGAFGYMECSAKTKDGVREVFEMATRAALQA

Nc1nc2c(ncn2[C@@H]2O[C@H](COP(=O)(O)OP(=O)(O)OP(=O)(O)O)[C@@H](O)[C@H]2O)c(=O)[nH]1 [GTP]
Kd ([1]; read-out: MST GTP Kd, 23°C): 463 ± 23 nM | Kd [2]: 157 ± 21 nM | SPA Bmax (mol:mol) [3]: 0.97 ± 0.01 mol:mol | Kd ([3]; read-out: SPA GTP Kd): 280 ± 19 nM | SPA Bmax (mol:mol) ([4]; K-Ras (WT), molar binding stoichiometry of GTP to protein): 1.00 ± 0.01 mol:mol | kon by SPA ([4]; WT K-Ras): 3.22e+08 M⁻¹ s⁻¹ | Kd ([4]; read-out: SPA GTP Kd, K-Ras (WT)): 246 ± 19 nM | SPA Bmax (mol:mol) [5]: 1.03 ± 0.02 mol:mol | Kd ([5]; read-out: SPA GTP Kd): 151 ± 14 nM | Kd ([6]; read-out: MST GTP Kd): 207 ± 46 nM | Kd [7]: 130 ± 5 nM | SPA Bmax (mol:mol) [8]: 0.94 ± 0.02 mol:mol | Kd ([8]; read-out: SPA GTP Kd): 359 ± 35 nM | Kd [9]: 244 ± 12 nM | SPA Bmax (mol:mol) [10]: 0.96 ± 0.02 mol:mol | Filtration assay Bmax (mol:mol) ([11]; K-Ras (WT)): 0.93 ± 0.03 mol:mol | kon by filtration binding assay ([11]; K-Ras, time course study): 2.13e+08 M⁻¹ s⁻¹ | Kd ([11]; read-out: Filtration assay GTP Kd, K-Ras (WT), 23°C): 228 ± 26 nM | kon by filtration binding assay ([12]; G12D K-Ras mutant, time course study): 2.49e+08 M⁻¹ s⁻¹ | Filtration assay Bmax (mol:mol) ([12]; K-Ras (G12D)): 0.95 ± 0.02 mol:mol | Kd ([12]; read-out: Filtration assay GTP Kd, K-Ras (G12D), 23°C): 345 ± 25 nM | Kd [13]: 166 ± 10 nM | koff [14]: 8e-05 s⁻¹ | kon [14]: 2.9e+06 M⁻¹ s⁻¹ | SPA Bmax (mol:mol) [15]: 1.02 ± 0.02 mol:mol | Kd ([15]; read-out: SPA GTP Kd): 129 ± 12 nM

Nc1nc2c(ncn2[C@@H]2O[C@H](COP(=O)(O)OP(=O)(O)O)[C@@H](O)[C@H]2O)c(=O)[nH]1 [GDP]
Kd ([1]; read-out: MST GDP Kd): 394 ± 54 nM | koff [16]: 1.1e-05 s⁻¹ | kon [16]: 4.22e+06 M⁻¹ s⁻¹ | Kd ([6]; read-out: MST GDP Kd): 360 ± 34 nM
